Measured values pooled from the literature.
Target: Tyrosine-protein kinase ZAP-70 (ZAP70, Homo sapiens, UniProt P43403)
Sequence (P43403 1-619, as in one of the studies): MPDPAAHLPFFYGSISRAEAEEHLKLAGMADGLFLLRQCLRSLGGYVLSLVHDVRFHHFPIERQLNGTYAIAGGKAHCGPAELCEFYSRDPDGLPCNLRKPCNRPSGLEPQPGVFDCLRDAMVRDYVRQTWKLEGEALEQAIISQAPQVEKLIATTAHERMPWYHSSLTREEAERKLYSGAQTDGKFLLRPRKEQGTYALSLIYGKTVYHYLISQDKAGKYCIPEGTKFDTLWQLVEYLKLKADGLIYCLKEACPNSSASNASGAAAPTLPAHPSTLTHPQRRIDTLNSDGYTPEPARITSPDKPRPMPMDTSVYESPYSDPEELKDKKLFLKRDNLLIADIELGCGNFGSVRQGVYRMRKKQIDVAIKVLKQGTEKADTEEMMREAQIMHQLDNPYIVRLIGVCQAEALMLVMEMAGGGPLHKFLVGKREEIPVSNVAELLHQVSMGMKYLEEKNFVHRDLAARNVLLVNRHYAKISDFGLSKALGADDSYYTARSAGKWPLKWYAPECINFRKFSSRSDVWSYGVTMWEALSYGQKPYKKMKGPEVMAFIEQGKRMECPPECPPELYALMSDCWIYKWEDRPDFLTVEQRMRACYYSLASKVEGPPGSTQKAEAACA

SMILES | observed | action | method | tested at | measurement | value
Cc1[nH]c(/C=C2\C(=O)Nc3ccc(F)cc32)c(C)c1C(=O)N[C@H]1CCN(C(=O)N(C)C)C1 | enzyme activity | inhibitor | – | 0.1 µM | remaining activity | 105%
CS(=O)(=O)N1CCCC(NC(=O)[C@H](CCC2CCCCC2)NC(=O)c2ccc(CNc3ncnc4c3nnn4-c3ccccc3)cc2)C1 (stereo partly shown) | cell-free assay | – | competition with immobilised ligand | 0.1 µM | remaining binding | 100%
CCN(CC)CCNC(=O)c1c(C)[nH]c(/C=C2\C(=O)Nc3ccc(F)cc32)c1C | enzyme activity | inhibitor | – | 10 µM | inhibition | 11%
CNCc1ccc(-c2cc(-c3nc(-c4ccc(S(=O)(=O)C(C)C)cc4)cnc3N)on2)cc1 | enzyme activity | inhibitor | – | 2 µM | inhibition | 0%
Cc1sc(C(=O)NC2COC2)cc1-n1cc(NC(=O)Nc2c(F)cccc2Cl)cn1 | enzyme activity | inhibitor | – | 10 µM | remaining activity | 103%
COc1ccc2c(c1)O[C@H](c1ccc(OC)c(OC)c1)C[C@@H]2NC(=O)C1(c2ccc3c(c2)OC(F)(F)O3)CC1 | cell-free assay | – | competition with immobilised ligand | 1 µM | remaining binding | 93%
CC/C(=N\NC(=O)NCc1cccc(O)c1)c1ccc(O)c(C)c1O | enzyme activity | inhibitor | – | 0.1 µM | inhibition | -2.1%
COc1cc2ncnc(Nc3ccc(F)c(Cl)c3)c2cc1OCCCN1CCOCC1 | cell-free assay | – | – | 0.5 µM | remaining signal | 96.5%
COc1cc(Nc2cnc(C#N)c(O[C@H](C)CN(C)C)n2)ncc1-c1cnn(C)c1 | enzyme activity | inhibitor | radiometric | 10 µM | remaining activity | 103%
Cc1noc([C@H]2C[C@@H](c3ccc(C(F)(F)F)cc3)CN(C(=O)N3CCS(=O)(=O)C3)C2)n1 | cell-free assay | – | competition with immobilised ligand | 1 µM | remaining binding | 100%
Cc1ccc(C(=O)Nc2ccc(CN3CCN(C)CC3)c(C(F)(F)F)c2)cc1C#Cc1cnc2cccnn12 | enzyme activity | inhibitor | – | 23.5 nM | remaining activity | 99%
O=C(Nc1cnn(-c2csc(C(=O)NC3COC3)c2)c1)Nc1c(F)cccc1Cl | enzyme activity | inhibitor | – | 5 µM | remaining activity | 104%
O=C1Nc2ccc(Cl)cc2C1=Cc1cc(Cl)c(O)c(Cl)c1 | cell-free assay | – | – | 0.5 µM | remaining signal | 95%
NS(=O)(=O)c1cc(NC(=O)Cc2ccccc2)ccc1Oc1cccc(Cl)c1 | cell-free assay | – | competition with immobilised ligand | 1 µM | remaining binding | 87%
Cc1cc(NC(=O)c2cccc3cc(-c4cccc5[nH]nc(N)c45)ccc23)ccc1F | enzyme activity | inhibitor | – | 0.1 µM | activity vs control | 109%
CC(=O)N1CCC(c2ccc(C(=O)NC(=N)N)cc2C(F)(F)F)CC1 | cell-free assay | – | competition with immobilised ligand | 1 µM | remaining binding | 100%

SMILES | observed | action | method | tested at | measurement | value
CCCS(=O)(=O)Nc1ccc(F)c(C(=O)c2c[nH]c3ncc(-c4ccc(Cl)cc4)cc23)c1F | enzyme activity | inhibitor | – | 1 µM | inhibition | < 10%
FC(F)(F)Oc1cccc(-c2cnc3ccc(-c4ccncc4)nn23)c1 | enzyme activity | inhibitor | radiometric | 5 µM | activity vs control | 104%
c1nc2c(Nc3ccc4c(c3)OCCO4)nc(Nc3ccc4c(c3)OCCO4)nc2[nH]1 | enzyme activity | inhibitor | – | 10 µM | activity vs control | 62%
O=C(NS(=O)(=O)c1ccc(NCC2CCOCC2)c([N+](=O)[O-])c1)c1ccc(N2CCN(Cc3ccc(C(F)(F)F)cc3-c3ccc(Cl)cc3)CC2)cc1Oc1cnc2[nH]ccc2c1 | cell-free assay | – | competition with immobilised ligand | 1 µM | remaining binding | 82%
O=C(CSc1nc2nccnc2c(=O)n1CCc1ccccc1)Nc1nccs1 | enzyme activity | inhibitor | – | 10 µM | inhibition | 14%
O=C(O)c1cc(-c2ccc(C3CCNCC3)cc2)c2ccc(-c3ccc(C(F)(F)F)cc3)cc2c1 | cell-free assay | – | competition with immobilised ligand | 1 µM | remaining binding | 100%
CCN(CC)CCNC(=O)c1c(C)[nH]c(/C=C2\C(=O)Nc3ccc(F)cc32)c1C | enzyme activity | inhibitor | – | 0.1 µM | remaining activity | 101%
COc1cc2ncnc(Nc3ccc(Oc4ccccc4)c(C)c3C)c2cc1OC | enzyme activity | inhibitor | – | 1 µM | inhibition | -2%
N#CCCc1ccc2c(c1)-c1[nH]c3ccc([N+](=O)[O-])cc3c1CC(=O)N2 | cell-free assay | – | – | 0.5 µM | remaining signal | 106%
CC(C)(O)[C@H]1CC[C@H](Nc2ccc3ncc(-c4cccc(C(F)(F)F)c4)n3n2)CC1 | enzyme activity | inhibitor | – | 1 µM | remaining activity | 93.4%
CCN(CC)c1ccc(C2=NNC(=O)CC2C)cc1[N+](=O)[O-] (stereo not shown) | enzyme activity | inhibitor | – | 10 µM | remaining activity | 67%
C[C@H](c1ccc(F)cc1)N(Cc1cccc(C(=O)O)c1)C(=O)c1cnc2ccccc2c1 | cell-free assay | – | competition with immobilised ligand | 1 µM | remaining binding | 96%
CNC(=O)c1cc(Oc2ccc(NC(=O)Nc3ccc(Cl)c(C(F)(F)F)c3)cc2)ccn1 | enzyme activity | inhibitor | – | 0.3 µM | inhibition | -1%
Nc1nc(Nc2ccc(S(N)(=O)=O)cc2)nn1C(=O)c1c(F)cccc1F | cell-free assay | – | – | 0.5 µM | remaining signal | 94.8%
CC(C)(C)c1nc2c(s1)c1nc(N)ncc1c1ccc(NS(=O)(=O)c3c(F)cccc3F)c(F)c12 | enzyme activity | inhibitor | radiometric | 1 µM | remaining activity | 95%
